Assay results reported in paper PMC3158671 (Carbohydrate Research, 2011).
pIC50, pKi: −log10 of the molar value.

Legend:
[1] = target: α-galactosidase from green coffee beans (Coffea arabica, UniProt Q42656); assay: Green coffee bean α-galactosidase inhibition; type: biochemical
[2] = target: β-galactosidase from E. coli (Escherichia coli, UniProt P00722); assay: E. coli β-galactosidase inhibition; type: biochemical
[3] = target: T1, β-galactosidase p.Arg483Pro mutation (Felis catus, UniProt O19015, R483P); assay: Intracellular β-galactosidase activity in GM1 gangliosidosis feline fibroblasts; type: cell-based, cat; conditions: 5 days; for maximal increase of intracellular β-galactosidase activity: relative to DMSO treated cells
T1 sequence (O19015 30-669 R483P): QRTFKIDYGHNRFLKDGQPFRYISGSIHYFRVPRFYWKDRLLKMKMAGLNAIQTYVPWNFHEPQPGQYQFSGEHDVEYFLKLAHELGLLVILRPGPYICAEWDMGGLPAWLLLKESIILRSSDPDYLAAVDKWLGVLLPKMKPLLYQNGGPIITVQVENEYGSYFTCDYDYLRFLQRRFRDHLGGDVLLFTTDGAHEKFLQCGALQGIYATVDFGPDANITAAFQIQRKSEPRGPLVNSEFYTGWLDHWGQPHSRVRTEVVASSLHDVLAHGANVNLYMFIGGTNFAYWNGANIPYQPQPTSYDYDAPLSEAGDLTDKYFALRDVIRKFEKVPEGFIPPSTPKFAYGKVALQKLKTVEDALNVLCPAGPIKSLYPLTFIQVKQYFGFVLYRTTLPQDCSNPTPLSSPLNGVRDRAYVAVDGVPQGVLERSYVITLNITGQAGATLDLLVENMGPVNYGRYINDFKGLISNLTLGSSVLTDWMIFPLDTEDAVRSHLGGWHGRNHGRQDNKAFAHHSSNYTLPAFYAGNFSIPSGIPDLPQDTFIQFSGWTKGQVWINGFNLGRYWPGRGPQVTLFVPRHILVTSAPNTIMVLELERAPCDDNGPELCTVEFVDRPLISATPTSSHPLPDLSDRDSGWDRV
Method in brief: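 GM1 gangliosidosis fibroblasts from an affected cat (β-galactosidase p.Arg483Pro) treated 5 days with escalating doses of test compound dissolved in DMSO. Cells lysed; intracellular β-galactosidase measured with fluorogenic 4-methylumbelliferyl β-D-galactopyranoside, β-N-acetylhexosaminidase also measured with MU substrate. Activity normalized to DMSO-treated cells.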

[4] = target: T2, human lysosomal β-galactosidase (Homo sapiens, UniProt P16278); assay: Human lysosomal β-galactosidase inhibition; type: biochemical
T2 sequence (P16278 29-677): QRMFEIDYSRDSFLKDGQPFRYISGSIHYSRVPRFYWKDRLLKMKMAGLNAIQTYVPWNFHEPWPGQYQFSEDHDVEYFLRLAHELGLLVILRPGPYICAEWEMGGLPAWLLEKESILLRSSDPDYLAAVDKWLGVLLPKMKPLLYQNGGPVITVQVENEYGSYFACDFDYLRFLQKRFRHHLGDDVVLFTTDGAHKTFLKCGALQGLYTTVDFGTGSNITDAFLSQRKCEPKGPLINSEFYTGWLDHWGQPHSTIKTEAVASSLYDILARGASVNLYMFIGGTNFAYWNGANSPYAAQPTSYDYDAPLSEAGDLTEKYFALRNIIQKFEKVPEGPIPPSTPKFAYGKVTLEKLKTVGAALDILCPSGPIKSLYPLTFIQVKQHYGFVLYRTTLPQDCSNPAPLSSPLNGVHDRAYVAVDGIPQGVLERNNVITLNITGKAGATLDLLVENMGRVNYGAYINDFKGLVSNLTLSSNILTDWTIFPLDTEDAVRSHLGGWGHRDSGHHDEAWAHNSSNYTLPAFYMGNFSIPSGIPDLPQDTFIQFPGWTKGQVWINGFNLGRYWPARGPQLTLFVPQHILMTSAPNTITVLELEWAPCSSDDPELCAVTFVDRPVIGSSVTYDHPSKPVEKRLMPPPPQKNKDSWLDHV

[5] = target: T3, β-glucosidase/β-galactosidase from Agrobacterium sp. (Agrobacterium sp., UniProt P12614); assay: Agrobacterium sp. β-galactosidase/-glucosidase inhibition; type: biochemical
T3 sequence (P12614 1-459): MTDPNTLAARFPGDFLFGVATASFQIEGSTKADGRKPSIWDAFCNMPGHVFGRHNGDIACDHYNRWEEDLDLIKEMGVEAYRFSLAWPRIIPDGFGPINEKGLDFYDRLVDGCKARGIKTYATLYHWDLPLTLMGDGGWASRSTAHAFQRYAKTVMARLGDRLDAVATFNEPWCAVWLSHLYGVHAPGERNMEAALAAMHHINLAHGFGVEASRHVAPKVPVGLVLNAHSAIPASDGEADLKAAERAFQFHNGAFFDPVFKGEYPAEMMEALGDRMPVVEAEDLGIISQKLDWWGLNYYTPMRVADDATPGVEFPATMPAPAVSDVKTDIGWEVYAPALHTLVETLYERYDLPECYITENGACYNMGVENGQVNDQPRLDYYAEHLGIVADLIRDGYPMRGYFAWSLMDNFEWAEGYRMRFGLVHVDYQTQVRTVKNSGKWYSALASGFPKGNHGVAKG

Chain of α-galactosidase from green coffee beans (Q42656 16-378): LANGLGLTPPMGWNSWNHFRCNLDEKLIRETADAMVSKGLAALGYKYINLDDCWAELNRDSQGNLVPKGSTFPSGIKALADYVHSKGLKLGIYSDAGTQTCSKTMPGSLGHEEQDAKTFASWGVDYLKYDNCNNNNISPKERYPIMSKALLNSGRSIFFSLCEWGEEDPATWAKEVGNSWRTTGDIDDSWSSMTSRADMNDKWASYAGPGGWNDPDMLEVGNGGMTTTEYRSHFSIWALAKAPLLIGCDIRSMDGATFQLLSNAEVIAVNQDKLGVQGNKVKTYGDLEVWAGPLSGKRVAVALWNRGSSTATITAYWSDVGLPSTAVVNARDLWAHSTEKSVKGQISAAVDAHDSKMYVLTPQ
Chain of β-galactosidase from E. coli (P00722 2-1024 limits assumed): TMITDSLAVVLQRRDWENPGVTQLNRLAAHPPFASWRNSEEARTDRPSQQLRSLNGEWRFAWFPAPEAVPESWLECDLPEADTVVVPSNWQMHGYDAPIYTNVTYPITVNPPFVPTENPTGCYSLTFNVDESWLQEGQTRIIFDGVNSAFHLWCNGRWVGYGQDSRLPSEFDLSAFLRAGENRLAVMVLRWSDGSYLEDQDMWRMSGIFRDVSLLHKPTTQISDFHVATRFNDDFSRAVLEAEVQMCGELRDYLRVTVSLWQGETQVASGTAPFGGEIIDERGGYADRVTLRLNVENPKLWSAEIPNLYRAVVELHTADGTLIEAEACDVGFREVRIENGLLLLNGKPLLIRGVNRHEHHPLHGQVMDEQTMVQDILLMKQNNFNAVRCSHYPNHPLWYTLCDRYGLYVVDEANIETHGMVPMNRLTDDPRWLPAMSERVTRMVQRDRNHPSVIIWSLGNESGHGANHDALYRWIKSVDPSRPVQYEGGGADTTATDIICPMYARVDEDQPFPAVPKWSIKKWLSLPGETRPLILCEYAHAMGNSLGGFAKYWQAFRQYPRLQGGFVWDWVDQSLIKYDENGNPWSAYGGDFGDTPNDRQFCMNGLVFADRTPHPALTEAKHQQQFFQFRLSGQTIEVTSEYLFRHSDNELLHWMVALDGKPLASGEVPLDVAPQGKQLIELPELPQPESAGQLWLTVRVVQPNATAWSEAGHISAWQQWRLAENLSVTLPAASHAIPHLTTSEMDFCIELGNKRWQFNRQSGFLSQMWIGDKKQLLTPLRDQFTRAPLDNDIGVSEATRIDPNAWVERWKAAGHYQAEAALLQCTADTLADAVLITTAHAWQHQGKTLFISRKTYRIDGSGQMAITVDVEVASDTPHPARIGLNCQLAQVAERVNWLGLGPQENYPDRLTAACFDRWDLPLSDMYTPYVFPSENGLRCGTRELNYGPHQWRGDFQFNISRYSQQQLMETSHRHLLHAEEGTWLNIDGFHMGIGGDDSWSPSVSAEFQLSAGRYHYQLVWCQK

Structure (SMILES) | pKi [1] | pKi [2] | concentration at maximal increase of intracellular β-galactosidase activity [3] [µM] | maximal increase of intracellular β-galactosidase activity [3] [fold] | pIC50 [4] | pKi [5] | range of β-galactosidase activity enhancement [3]
CN(C)c1cccc2c(S(=O)(=O)NCCCCCCN(CCCCCCNS(=O)(=O)c3cccc4c(N(C)C)cccc34)CCCCCCN3C[C@H](O)[C@@H](O)[C@@H](O)[C@H]3CO)cccc12 [Compound 13, N-Bis(dansylaminohexyl)aminohexyl-1,5-dideoxy-1,5-imino-D-galactitol] | 6.28 | 6.92 | 3.0 | 1.8 | 5.57 | 6.64 | –
CN(C)c1cccc2c(S(=O)(=O)NCCCCCCNC(=O)CCCCCN3C[C@H](O)[C@@H](O)[C@@H](O)[C@H]3CO)cccc12 [Compound 8, N-(Dansylamino)hexylaminocarbonylpentyl-1,5-dideoxy-1,5-imino-D-galactitol] | – | – | 258 | 1.7 | 5.21 | 6.35 | large range over which it enhanced β-galactosidase activity
CN(C)c1cccc2c(S(=O)(=O)NCCCCCCN(CCCCCCNS(=O)(=O)c3cccc4c(N(C)C)cccc34)C(=O)CCCCCN3C[C@H](O)[C@@H](O)[C@@H](O)[C@H]3CO)cccc12 [Compound 9, N-Bis(dansylaminohexyl)aminocarbonylpentyl-1,5-dideoxy-1,5-imino-D-galactitol] | 5.59 | 6.54 | 2.1 | 1.5 | 6.07 | 6.20 | –
CCCCCCCC(=O)N(CCCCCCNS(=O)(=O)c1cccc2c(N(C)C)cccc12)CCCCCCN1C[C@H](O)[C@@H](O)[C@@H](O)[C@H]1CO [Compound 15, N-[(Dansylaminohexyl)-N-octanoylamino]hexyl-1,5-dideoxy-1,5-imino-D-galactitol] | 6.70 | 7.33 | – | – | 5.74 | 7.55 | –
